Reference: ChEMBL document CHEMBL3259739, “Synthesis and structure-activity relationship of trisubstituted thiazoles as Cdc7 kinase inhibitors” (Eur J Med Chem, 2014)

Legend:
[1] = biological target: Mitogen-activated protein kinase 10 (Homo sapiens) (UniProt P53779); assay: Inhibition of JNK3 (unknown origin) at 1 uM relative to control; values are per cent of control
[2] = biological target: Insulin receptor (Homo sapiens) (UniProt P06213); assay: Inhibition of INSR (unknown origin) at 1 uM relative to control; values are per cent of control
Insulin receptor (Homo sapiens), sequence (P06213 28-758 limits assumed): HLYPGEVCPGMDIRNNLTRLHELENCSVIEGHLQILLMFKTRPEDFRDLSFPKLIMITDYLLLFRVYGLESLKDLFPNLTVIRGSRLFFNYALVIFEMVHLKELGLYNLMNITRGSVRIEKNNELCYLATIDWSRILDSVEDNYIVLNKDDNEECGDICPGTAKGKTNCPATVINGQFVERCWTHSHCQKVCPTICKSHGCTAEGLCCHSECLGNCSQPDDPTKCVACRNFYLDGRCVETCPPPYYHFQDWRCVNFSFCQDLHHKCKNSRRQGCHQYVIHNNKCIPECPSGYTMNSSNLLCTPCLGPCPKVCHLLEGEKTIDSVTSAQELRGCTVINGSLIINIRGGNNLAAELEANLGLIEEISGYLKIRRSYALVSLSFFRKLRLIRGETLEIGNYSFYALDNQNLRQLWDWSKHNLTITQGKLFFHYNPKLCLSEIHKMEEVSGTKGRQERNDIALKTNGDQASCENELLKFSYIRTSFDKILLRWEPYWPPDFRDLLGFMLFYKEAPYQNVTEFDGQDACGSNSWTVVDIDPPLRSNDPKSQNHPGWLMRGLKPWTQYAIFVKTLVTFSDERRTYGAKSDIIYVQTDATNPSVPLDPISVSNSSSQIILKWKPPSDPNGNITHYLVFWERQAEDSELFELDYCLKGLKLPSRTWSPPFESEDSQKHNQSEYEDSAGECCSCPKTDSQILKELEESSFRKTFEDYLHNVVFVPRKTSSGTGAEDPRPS
Insulin receptor (Homo sapiens), sequence (P06213 763-1382 limits assumed): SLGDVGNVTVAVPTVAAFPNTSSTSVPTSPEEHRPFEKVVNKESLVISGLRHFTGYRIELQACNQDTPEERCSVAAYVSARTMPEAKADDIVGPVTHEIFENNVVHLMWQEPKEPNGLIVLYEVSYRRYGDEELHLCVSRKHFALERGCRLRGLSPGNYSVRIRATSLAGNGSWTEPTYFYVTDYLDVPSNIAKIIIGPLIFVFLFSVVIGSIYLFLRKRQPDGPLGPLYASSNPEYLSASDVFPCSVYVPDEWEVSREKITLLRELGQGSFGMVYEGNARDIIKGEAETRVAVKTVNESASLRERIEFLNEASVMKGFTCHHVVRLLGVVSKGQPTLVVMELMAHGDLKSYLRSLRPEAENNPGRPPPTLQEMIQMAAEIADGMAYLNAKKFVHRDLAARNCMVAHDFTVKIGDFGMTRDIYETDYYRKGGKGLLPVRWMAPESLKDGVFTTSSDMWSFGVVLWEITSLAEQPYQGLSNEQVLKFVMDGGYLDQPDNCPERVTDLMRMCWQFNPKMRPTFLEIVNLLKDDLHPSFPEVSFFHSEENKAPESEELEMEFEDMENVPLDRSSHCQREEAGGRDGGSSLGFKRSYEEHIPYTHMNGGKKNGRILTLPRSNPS

[3] = biological target: T1, Phosphatidylinositol 4,5-bisphosphate 3-kinase catalytic subunit delta isoform (Homo sapiens) (UniProt O00329); assay: Inhibition of PIK3CD (unknown origin) at 1 uM relative to control; details: values are per cent of control
T1 sequence (whole entry): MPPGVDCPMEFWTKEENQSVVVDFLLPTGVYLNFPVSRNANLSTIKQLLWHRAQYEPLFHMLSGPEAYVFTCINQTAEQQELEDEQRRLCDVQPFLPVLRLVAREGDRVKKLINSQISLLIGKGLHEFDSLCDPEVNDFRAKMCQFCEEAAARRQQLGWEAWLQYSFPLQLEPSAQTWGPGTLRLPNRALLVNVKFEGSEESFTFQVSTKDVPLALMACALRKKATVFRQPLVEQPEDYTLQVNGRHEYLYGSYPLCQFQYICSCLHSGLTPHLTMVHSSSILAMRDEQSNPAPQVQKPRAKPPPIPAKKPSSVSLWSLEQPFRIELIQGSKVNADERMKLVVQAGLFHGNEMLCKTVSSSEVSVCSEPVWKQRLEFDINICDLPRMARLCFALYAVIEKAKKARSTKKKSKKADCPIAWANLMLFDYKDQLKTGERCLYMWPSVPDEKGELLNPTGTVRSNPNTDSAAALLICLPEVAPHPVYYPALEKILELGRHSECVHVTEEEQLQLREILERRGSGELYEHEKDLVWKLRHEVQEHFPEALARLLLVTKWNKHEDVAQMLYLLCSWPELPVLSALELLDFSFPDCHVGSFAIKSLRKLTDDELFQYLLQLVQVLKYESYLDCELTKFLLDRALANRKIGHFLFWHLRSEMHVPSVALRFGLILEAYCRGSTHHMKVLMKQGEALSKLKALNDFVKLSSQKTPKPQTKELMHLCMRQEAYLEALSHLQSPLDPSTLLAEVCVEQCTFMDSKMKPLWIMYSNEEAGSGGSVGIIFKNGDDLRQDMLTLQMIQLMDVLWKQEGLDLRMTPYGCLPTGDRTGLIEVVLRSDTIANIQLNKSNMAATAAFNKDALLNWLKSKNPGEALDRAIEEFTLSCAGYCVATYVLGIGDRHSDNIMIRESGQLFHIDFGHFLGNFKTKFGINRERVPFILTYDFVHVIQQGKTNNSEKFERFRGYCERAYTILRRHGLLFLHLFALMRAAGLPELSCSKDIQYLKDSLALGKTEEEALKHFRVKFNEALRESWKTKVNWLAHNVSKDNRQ
How it was run: (§1)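 KinomeSCAN competitive binding panel of 100 kinases; compounds tested at 1 µM in duplicate; read-out is percent […] control.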

[4] = biological target: Tyrosine-protein kinase JAK2 (Homo sapiens) (UniProt O60674); assay: Inhibition of JH1 catalytic domain of JAK2 (unknown origin) at 1 uM relative to control; values are per cent of control
Tyrosine-protein kinase JAK2 (Homo sapiens), sequence (O60674 whole entry, the tested form may be a part): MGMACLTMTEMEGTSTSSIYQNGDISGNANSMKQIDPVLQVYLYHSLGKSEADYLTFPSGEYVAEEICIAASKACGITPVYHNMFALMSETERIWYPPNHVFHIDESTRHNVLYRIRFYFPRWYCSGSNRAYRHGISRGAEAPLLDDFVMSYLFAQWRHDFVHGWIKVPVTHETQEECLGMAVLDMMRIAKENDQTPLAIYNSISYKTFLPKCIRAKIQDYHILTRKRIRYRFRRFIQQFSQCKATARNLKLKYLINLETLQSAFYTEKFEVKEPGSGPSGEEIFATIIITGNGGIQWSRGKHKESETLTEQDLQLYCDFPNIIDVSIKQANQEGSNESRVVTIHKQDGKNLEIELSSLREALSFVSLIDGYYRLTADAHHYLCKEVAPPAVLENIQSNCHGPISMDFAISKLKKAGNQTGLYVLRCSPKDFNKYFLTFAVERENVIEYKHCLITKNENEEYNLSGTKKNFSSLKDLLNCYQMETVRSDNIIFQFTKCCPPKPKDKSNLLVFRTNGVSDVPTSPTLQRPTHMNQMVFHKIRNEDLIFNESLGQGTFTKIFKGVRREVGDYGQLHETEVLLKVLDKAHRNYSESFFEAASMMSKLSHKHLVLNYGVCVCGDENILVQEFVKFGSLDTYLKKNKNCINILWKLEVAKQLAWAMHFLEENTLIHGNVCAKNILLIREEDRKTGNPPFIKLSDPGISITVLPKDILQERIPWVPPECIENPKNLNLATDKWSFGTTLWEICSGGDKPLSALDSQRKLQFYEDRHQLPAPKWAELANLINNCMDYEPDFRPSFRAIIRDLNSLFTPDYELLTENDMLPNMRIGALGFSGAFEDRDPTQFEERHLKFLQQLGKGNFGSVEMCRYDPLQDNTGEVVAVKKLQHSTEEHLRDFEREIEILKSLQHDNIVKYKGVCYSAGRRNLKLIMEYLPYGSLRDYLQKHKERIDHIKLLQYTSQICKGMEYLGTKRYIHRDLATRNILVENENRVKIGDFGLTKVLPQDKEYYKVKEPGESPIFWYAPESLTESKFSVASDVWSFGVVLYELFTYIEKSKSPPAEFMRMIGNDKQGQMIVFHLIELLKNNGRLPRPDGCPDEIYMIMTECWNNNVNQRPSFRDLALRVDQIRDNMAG

[5] = biological target: Tyrosine-protein kinase SYK (Homo sapiens) (UniProt P43405); assay: Inhibition of SYK (unknown origin) at 1 uM relative to control; details: values are per cent of control
[6] = biological target: Cyclin-dependent kinase 18 (Homo sapiens) (UniProt Q07002); assay: Inhibition of PCTK3 (unknown origin) at 1 uM relative to control; details: values are per cent of control
Cyclin-dependent kinase 18 (Homo sapiens), sequence (Q07002 whole entry): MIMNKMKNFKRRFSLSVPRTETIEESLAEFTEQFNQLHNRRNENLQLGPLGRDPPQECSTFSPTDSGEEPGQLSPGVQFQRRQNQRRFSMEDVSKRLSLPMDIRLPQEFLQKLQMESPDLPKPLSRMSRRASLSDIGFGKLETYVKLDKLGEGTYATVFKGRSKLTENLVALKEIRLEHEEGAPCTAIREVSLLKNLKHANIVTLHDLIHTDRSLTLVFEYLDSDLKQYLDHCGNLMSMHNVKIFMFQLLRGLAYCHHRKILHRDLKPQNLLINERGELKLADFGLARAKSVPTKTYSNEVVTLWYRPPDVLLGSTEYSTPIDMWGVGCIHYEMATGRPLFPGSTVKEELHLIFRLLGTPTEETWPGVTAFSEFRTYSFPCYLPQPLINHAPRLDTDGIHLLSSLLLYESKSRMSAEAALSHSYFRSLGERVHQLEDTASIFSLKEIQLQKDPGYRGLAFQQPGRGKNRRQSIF
How it was run: as §1

[7] = biological target: T2, Testis-specific serine/threonine-protein kinase 1 (Homo sapiens) (UniProt Q9BXA7); assay: Inhibition of TSSK1B (unknown origin) at 1 uM relative to control; details: values are per cent of control
T2 sequence (whole entry): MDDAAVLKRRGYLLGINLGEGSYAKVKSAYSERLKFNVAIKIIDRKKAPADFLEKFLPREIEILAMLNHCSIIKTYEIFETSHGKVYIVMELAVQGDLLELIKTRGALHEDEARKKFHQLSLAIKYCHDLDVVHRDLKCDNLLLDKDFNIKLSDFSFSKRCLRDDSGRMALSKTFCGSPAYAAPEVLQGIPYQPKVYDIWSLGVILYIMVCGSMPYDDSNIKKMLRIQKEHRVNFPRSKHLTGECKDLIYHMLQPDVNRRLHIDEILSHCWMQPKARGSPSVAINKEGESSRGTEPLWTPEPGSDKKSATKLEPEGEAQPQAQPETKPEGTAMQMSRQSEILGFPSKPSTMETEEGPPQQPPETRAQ
How it was run: as §1

Mitogen-activated protein kinase 10 (Homo sapiens), sequence (P53779 whole entry): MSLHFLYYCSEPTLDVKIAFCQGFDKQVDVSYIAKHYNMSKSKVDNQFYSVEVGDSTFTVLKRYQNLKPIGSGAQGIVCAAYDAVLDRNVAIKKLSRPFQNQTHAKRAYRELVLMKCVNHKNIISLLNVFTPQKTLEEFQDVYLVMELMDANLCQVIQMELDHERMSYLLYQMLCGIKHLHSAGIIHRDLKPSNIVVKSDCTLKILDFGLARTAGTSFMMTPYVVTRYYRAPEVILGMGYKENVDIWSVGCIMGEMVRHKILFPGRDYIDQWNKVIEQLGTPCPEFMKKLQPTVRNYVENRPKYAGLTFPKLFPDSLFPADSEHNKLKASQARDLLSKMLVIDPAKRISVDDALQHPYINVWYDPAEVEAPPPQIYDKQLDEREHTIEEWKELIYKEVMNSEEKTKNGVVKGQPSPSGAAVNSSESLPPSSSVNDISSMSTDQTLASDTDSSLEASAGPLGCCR

| residual activity [1] [%] | residual activity [2] [%] | residual binding, % of control [3] [%] | residual activity [4] [%] | residual binding, % of control [5] [%] | residual binding, % of control [6] [%] | residual binding, % of control [7] [%] | SMILES |
| --- | --- | --- | --- | --- | --- | --- | --- |
| 93 | 92 | 97 | 100 | 97 | 76 | 89 | CCOC(=O)c1sc(-c2ccncc2)nc1O |
| 46 | 82 | 55 | 100 | 56 | 100 | 83 | COc1ccc(-c2nc(-c3ccnc(N)n3)sc2C(N)=O)c(Cl)c1 |

| SMILES | residual activity [1] [%] | residual activity [2] [%] | residual binding, % of control [3] [%] | residual activity [4] [%] | residual binding, % of control [5] [%] | residual binding, % of control [6] [%] | residual binding, % of control [7] [%] |
| --- | --- | --- | --- | --- | --- | --- | --- |
| NC(=O)c1sc(-c2ccnc(N)n2)nc1-c1ccc(Cl)cc1Cl | 83 | 78 | 78 | 100 | 72 | 100 | 100 |
